Results on eight compounds are retold here after ChEMBL document CHEMBL4261601, “Discovery and lead identification of quinazoline-based BRD4 inhibitors” (Bioorg Med Chem Lett, 2018).

As usually defined, the Cmax is the peak of the concentration-time curve. Usually AUC(0-inf) stands for the area under the concentration-time curve extrapolated to infinity. Broadly, the Kd is the free concentration of one partner at which half of the binding sites on the other are occupied at equilibrium, for simple one-to-one binding. As a reminder, the clearance is a measure of how efficiently the substance is removed, as volume per time. Low readings indicate a low capacity for elimination, high ones a high capacity for elimination. In general, half-life refers to the time in which the quantity being followed falls by half. A lower half-life goes with fast loss. Usually IC50 stands for the midpoint of a concentration-inhibition curve.

Data set [1] has as its system Mus musculus. Description: Cmax in CD-1 mouse at 2 mg/kg, iv measured after 5 mins. Type of data set: ADME, organism-based. Also noted: dose 2 mg/kg, route intravenous. To be noted: in vivo.
The test system of data set [2] is Mus musculus. Description: Oral bioavailability in CD-1 mouse at 10 mg/kg. The settings on record: in vivo. Type of data set: ADME, organism-based. In short, it runs like this:
(§1)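 CD-1 mice (n = 3) received a single oral dose of 10 mg/kg. Plasma drug levels were followed over time to derive AUC0–∞, t1/2 and oral bioavailability (F%), the last relative to the iv arm.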

Data set [3] in a line: (§2) AUC (0 to infinity) in CD-1 mouse at 10 mg/kg, po. Also noted: dose 10 mg/kg, time infinity, route oral. The settings on record: CD-1, mouse, in vivo. In kind it is ADME, organism-based. Put shortly:
as §1

Data set [4] concerns the target T1, Bromodomain-containing protein 4 (Homo sapiens, UniProt O60885). Description: Displacement of biotinylated acetylated peptide from recombinant human partial length BRD4 long isoform bromodomain 1/2 (N44 to E460 residues) expressed in Escherichia coli BL21 measured after 1 hr by Bromoscan method.
The nature of data set [5]: Plasma clearance in CD-1 mouse at 2 mg/kg, iv. Type of data set: ADME, organism-based.
The nature of data set [6]: Half life in CD-1 mouse at 2 mg/kg, iv. In kind it is ADME, organism-based. The settings on record: in vivo.
Data set [7] in a line: Half life in CD-1 mouse at 10 mg/kg, po. Type of data set: ADME, organism-based. The settings on record: in vivo. In short, it runs like this:
as §1

Data set [8] can be described thus: Volume of distribution at steady state in CD-1 mouse at 2 mg/kg, iv measured. In kind it is ADME, organism-based. The settings on record: in vivo, read-out: Vdss.
Data set [9] in a line: AUC (0 to infinity) in CD-1 mouse at 2 mg/kg, iv. Type of data set: ADME, organism-based. Also noted: dose 2 mg/kg, time infinity, route intravenous. The settings on record: in vivo.
The subject of data set [10] is Mus musculus. Description: Cmax in CD-1 mouse at 10 mg/kg, po measured after 5 mins. To be noted: in vivo. Type of data set: ADME, organism-based. Also noted: dose 10 mg/kg, route oral.
For another data set, the system named is MV4-11. Description: Cytotoxicity against human MV411 cells after 72 hrs by CellTiter-Glo assay. In kind it is functional, cell-based. To be noted: MV4-11, 72 h. Background: ATP-based viability assays read luminescence as a measure of living cells.
The target of data set [11] is T1, Bromodomain-containing protein 4. Description: Displacement of biotinylated acetylated peptide from recombinant human partial length BRD4 long isoform bromodomain 2 (K333 to E460 residues) expressed in Escherichia coli BL21 measured after 1 hr by Bromoscan method.
Data set [12] concerns the target T2, Bromodomain testis-specific protein (Homo sapiens, UniProt Q58F21). Description: Displacement of biotinylated acetylated peptide from recombinant human partial length BRDT isoform b bromodomain 1/2 (N21 to E382 residues) expressed in Escherichia coli BL21 measured after 1 hr by Bromoscan method.
The target in data set [13] is T3, Bromodomain-containing protein 2 (Homo sapiens, UniProt P25440). Description: Displacement of biotinylated acetylated peptide from recombinant human partial length BRD2 isoform 1 bromodomain 1 (K71 to N194 residues) expressed in Escherichia coli BL21 measured after 1 hr by Bromoscan method.
T3 sequence (P25440 whole entry, the tested form may be a part, canonical isoform): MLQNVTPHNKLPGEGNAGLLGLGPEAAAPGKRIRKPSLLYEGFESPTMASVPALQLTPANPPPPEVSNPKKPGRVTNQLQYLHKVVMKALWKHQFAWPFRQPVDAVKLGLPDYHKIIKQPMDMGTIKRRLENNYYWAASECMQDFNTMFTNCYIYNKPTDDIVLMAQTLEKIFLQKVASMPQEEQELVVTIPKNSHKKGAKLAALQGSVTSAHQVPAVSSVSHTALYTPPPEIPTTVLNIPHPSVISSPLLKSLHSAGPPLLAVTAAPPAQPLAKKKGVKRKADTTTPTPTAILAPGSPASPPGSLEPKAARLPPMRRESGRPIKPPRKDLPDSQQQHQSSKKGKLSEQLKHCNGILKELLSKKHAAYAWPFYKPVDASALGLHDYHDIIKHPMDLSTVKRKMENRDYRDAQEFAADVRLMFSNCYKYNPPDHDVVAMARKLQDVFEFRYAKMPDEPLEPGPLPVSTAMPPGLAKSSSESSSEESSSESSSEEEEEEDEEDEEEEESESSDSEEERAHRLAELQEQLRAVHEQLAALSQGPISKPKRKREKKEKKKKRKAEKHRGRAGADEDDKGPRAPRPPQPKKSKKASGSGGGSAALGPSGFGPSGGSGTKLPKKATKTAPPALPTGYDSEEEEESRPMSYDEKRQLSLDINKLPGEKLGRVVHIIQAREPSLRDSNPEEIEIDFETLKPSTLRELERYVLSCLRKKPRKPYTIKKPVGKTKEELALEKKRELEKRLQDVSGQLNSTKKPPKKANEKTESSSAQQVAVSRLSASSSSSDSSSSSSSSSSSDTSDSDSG
Data set [14] deals with T4, Bromodomain-containing protein 3 (Homo sapiens, UniProt Q15059). Description: Displacement of biotinylated acetylated peptide from recombinant human partial length BRD3 bromodomain 1 (P24 to E144 residues) expressed in Escherichia coli BL21 measured after 1 hr by Bromoscan method.
T4 sequence (Q15059 whole entry, the tested form may be a part, canonical isoform): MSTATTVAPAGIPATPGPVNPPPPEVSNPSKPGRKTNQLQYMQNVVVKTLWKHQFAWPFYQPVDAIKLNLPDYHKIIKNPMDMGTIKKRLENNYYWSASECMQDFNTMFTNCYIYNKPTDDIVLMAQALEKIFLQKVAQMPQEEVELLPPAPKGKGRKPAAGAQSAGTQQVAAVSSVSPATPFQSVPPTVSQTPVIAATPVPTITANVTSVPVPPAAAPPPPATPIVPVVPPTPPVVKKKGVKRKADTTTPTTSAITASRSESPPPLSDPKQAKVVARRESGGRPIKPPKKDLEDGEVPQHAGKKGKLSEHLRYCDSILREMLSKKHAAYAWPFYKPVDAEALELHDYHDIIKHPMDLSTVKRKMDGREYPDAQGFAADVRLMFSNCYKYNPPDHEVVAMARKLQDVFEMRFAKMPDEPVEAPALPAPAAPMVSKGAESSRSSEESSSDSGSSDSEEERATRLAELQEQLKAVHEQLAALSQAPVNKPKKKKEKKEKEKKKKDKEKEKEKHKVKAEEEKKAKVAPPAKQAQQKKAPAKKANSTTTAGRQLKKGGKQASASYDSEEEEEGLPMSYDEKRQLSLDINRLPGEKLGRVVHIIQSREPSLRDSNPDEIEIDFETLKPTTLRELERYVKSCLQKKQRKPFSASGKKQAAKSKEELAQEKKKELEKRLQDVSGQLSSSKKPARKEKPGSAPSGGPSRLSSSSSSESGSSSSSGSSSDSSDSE
Data set [15] concerns the target T2, Bromodomain testis-specific protein. Description: Displacement of biotinylated acetylated peptide from recombinant human partial length BRDT isoform b bromodomain 2 (K250 to E382 residues) expressed in Escherichia coli BL21 measured after 1 hr by Bromoscan method.
Data set [16] concerns Mus musculus. The description is as §2. Type of data set: ADME, organism-based. The settings on record: mouse, in vivo, BLD = below limit of detection. Further details: dose 10 mg/kg, time infinity, route oral. In short, it runs like this:
as §1

Data set [17] addresses T4, Bromodomain-containing protein 3. Description: Displacement of biotinylated acetylated peptide from recombinant human partial length BRD3 bromodomain 1/2 (P24 to P416 residues) expressed in Escherichia coli BL21 measured after 1 hr by Bromoscan method.
The target is the same in data set [18]. Description: Displacement of biotinylated acetylated peptide from recombinant human partial length BRD3 bromodomain 2 (G306 to P416 residues) expressed in Escherichia coli BL21 measured after 1 hr by Bromoscan method.
Data set [19] concerns the target T3, Bromodomain-containing protein 2. Description: Displacement of biotinylated acetylated peptide from recombinant human partial length BRD2 isoform 1 bromodomain 1/2 (K71 to D455 residues) expressed in Escherichia coli BL21 measured after 1 hr by Bromoscan method.
Data set [20] addresses T1, Bromodomain-containing protein 4. Description: Displacement of biotinylated acetylated peptide from recombinant human partial length BRD4 long isoform bromodomain 1 (N44 to E168 residues) expressed in Escherichia coli BL21 measured after 1 hr by Bromoscan method.
Data set [21] addresses T2, Bromodomain testis-specific protein. Description: Displacement of biotinylated acetylated peptide from recombinant human partial length BRDT isoform b bromodomain 1 (N21 to E137 residues) expressed in Escherichia coli BL21 measured after 1 hr by Bromoscan method.
For data set [22], the target named is T3, Bromodomain-containing protein 2. Description: Displacement of biotinylated acetylated peptide from recombinant human partial length BRD2 isoform 1 bromodomain 2 (E348 to D455 residues) expressed in Escherichia coli BL21 measured after 1 hr by Bromoscan method.

`Cc1noc(C)c1-c1ccc2nc(-c3cnn(CCO)c3)nc(N3CCOCC3c3ccccc3)c2c1` (stereo not drawn) showed a Cmax in the data set with Mus musculus [1] of 1690 ng/mL. This compound had a F with Mus musculus [2] of 51%. The AUC(0-inf) came to 4490 ng·h/mL in data set [3] and 1760 ng·h/mL in data set [9]. In addition, the Kd in data set [4] turned out to be 0.066 µM. Also, in data set [5], the clearance came out at 19.8 mL/min/kg. Besides, the half-life in [6] was 3.1 h; in [7], 2.1 h. Moreover, the Vd in data set [8] worked out at 1.7 L/kg.
`Cc1noc(C)c1-c1ccc2nc(C(=O)NC3CCN(C)CC3)nc(NCc3cccc(Cl)c3)c2c1` returned an AUC(0-inf) in [3] of 54 ng·h/mL. Besides, the dissociation constant (Kd) in [4] worked out at 0.08 µM. The same compound gave a half-life in [7] of 4 h. In addition, in the data set on Mus musculus [10], the Cmax was 9 ng/mL. The compound also yielded an IC50 in the data set with MV4-11 of 1.02 µM.
As for `CN(C)CCN1CCN(c2nc(NCc3cccc(Cl)c3)c3cc(-c4ccc(=O)n(C)c4)ccc3n2)CC1`, the Kd in data set [11] came to 0.05 µM; in data set [12], 0.067 µM; in data set [13], 0.033 µM; in data set [14] it was 0.021 µM; in data set [15] it was 0.16 µM; in data set [17], 0.02 µM. The Kd in data set [18] worked out at 0.021 µM; in data set [4], 0.044 µM; in data set [19], 0.027 µM; in [20], 0.018 µM; in data set [21] it was 0.02 µM; in data set [22], 0.024 µM. In addition, the AUC result in the data set with Mus musculus [16] is given as “Bld”. Also, 0.54 µM corresponded to half-maximal inhibition in the data set on MV4-11 (IC50).
Take `Cc1noc(C)c1-c1ccc2nc(N3CCN(CCN(C)C)CC3)nc(NCc3cncc(Cl)c3)c2c1`: in data set [4], the Kd was found to be 0.079 µM. In addition, inhibition in the data set on MV4-11 was half-maximal at 1.37 µM (IC50).
As for `Cc1noc(C)c1-c1ccc2nc(N(C)CCN(C)C)nc(NCc3cccc(Cl)c3)c2c1`, in data set [4], the Kd was 0.11 µM. Also, in the data set with MV4-11, inhibition was half-maximal at 2.97 µM (IC50).
`Cc1noc(C)c1-c1ccc2nc(N3CCN(CCN(C)C)CC3)nc(NCc3cccc(Cl)c3)c2c1`: the Kd in data set [4] was determined as 0.056 µM. In addition, the IC50 in the data set with MV4-11 was determined as 0.66 µM.
In the case of `Cc1noc(C)c1-c1ccc2nc(C(=O)NC3CCOCC3)nc(NCc3cccc(Cl)c3)c2c1`, the Kd in [4] was determined as 0.079 µM. The same compound returned an IC50 in the data set on MV4-11 of 2.84 µM.
Turning to `Cc1noc(C)c1-c1ccc2nc(N3CCN(CC(=O)N(C)C)CC3)nc(NCc3cccc(Cl)c3)c2c1`, the Kd in [4] came to 0.073 µM. Also, the IC50 in the data set on MV4-11 was 1.73 µM.
